Laboratory results as given in ChEMBL document CHEMBL4346672, “Antimicrobial and KPC/AmpC inhibitory activity of functionalized benzosiloxaboroles” (Eur J Med Chem, 2019).
Converted amounts (≈) assume the structure as drawn. The source made the active and inactive calls. No cut-off for these calls is given here.

How the values were obtained:
Pichia kudriavzevii [1] = assay: Antifungal activity against Candida krusei ATCC 6258 assessed as diameter of zone inhibition at 0.025 mg incubated for 24 hrs by disc diffusion method; assay type: functional; conditions: ATCC 6258, 24 h, read-out: DIZ
Outline: (§1)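 Disc diffusion on Mueller-Hinton II agar with 2% glucose and 0.5 mg/L methylene blue. Compounds were dissolved in DMSO. Yeasts were subcultured on Sabouraud dextrose agar for 24–48 h at 30 °C before testing. Plates were incubated at 35 °C for 24 h.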

Candida albicans [2] = assay: Antifungal activity against Candida albicans ATCC 90028 assessed as decrease in fungal cell growth incubated for 24 hrs by E-test; assay type: functional; conditions: ATCC 90028, 24 h
Outline: (§2)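 Yeast strains were stored at -80 °C and subcultured twice on Sabouraud dextrose agar for 24–48 h at 30 °C before testing.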

Candida parapsilosis [3] = assay: Antifungal activity against Candida parapsilosis ATCC 22019 assessed as decrease in fungal cell growth incubated for 24 hrs by E-test; assay type: functional; conditions: Lodderomyces parapsilosis, ATCC 22019, 24 h
Outline: (§3)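 Yeasts were first subcultured on Sabouraud dextrose agar at 30 °C for 24–48 h. […] The MIC was recorded per Etest recommendations, which covers cases where macro-colonies persist inside the ellipse.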

Candida parapsilosis [4] = assay: Antifungal activity against Candida parapsilosis ATCC 22019 assessed as diameter of zone inhibition at 0.025 mg incubated for 24 hrs by disc diffusion method; assay type: functional; conditions: Lodderomyces parapsilosis, ATCC 22019, 24 h; read-out: DIZ; outline: as §1
Candida albicans [5] = assay: Antifungal activity against Candida albicans ATCC 90028 assessed as diameter of zone inhibition at 0.025 mg incubated for 24 hrs by disc diffusion method; assay type: functional; conditions: ATCC 90028, 24 h, read-out: DIZ; outline: as §1
[6] = test system: Meyerozyma guilliermondii; assay: Antifungal activity against Candida guilliermondii IBA 155 assessed as decrease in fungal cell growth incubated for 24 hrs by E-test; assay type: functional; conditions: IBA 155, 24 h; outline: as §3
Pichia kudriavzevii [7] = assay: Antifungal activity against Candida krusei ATCC 6258 assessed as decrease in fungal cell growth incubated for 24 hrs by E-test; assay type: functional; conditions: ATCC 6258, 24 h; outline: as §3
Candida tropicalis [8] = assay: Antifungal activity against Candida tropicalis IBA 171 assessed as decrease in fungal cell growth incubated for 24 hrs by E-test; assay type: functional; conditions: IBA 171, 24 h; outline: as §3
Candida tropicalis [9] = assay: Antifungal activity against Candida tropicalis IBA 171 assessed as diameter of zone inhibition at 0.025 mg incubated for 24 hrs by disc diffusion method; assay type: functional; conditions: IBA 171, 24 h, read-out: DIZ; outline: as §1
Saccharomyces cerevisiae [10] = assay: Antifungal activity against Saccharomyces cerevisiae ATCC 9763 assessed as decrease in fungal cell growth incubated for 24 hrs by E-test; assay type: functional; conditions: ATCC 9763, 24 h; outline: as §2
Saccharomyces cerevisiae [11] = assay: Antifungal activity against Saccharomyces cerevisiae ATCC 9763 diameter of zone inhibition at 0.025 mg incubated for 24 hrs by disc diffusion method; assay type: functional; conditions: ATCC 9763, 24 h, read-out: DIZ; outline: as §1
[12] = test system: Meyerozyma guilliermondii; assay: Antifungal activity against Candida guilliermondii IBA 155 assessed as diameter of zone inhibition at 0.025 mg incubated for 24 hrs by disc diffusion method; assay type: functional; conditions: IBA 155, 24 h, read-out: DIZ; outline: as §1
[13] = test system: Bordetella bronchiseptica; assay: Antibacterial activity against Bordetella bronchiseptica ATCC 4617 measured after 18 hrs by CLSI broth dilution method; assay type: functional; conditions: ATCC 4617, 18 h
Outline: (§4)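 Broth MIC in Mueller-Hinton II broth following CLSI, compounds dissolved in DMSO. Strains subcultured twice on tryptic soy agar before testing. Growth read after 35 °C, 18 h.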

Burkholderia cepacia [14] = assay: Bactericidal activity against Burkholderia cepacia ATCC 25416 measured after 18 hrs by CLSI broth dilution method; assay type: functional; conditions: ATCC 25416, 18 h
Outline: (§5)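 Strains stored at -80 °C and subcultured twice on tryptic soy agar before testing. Compounds dissolved in DMSO. […] MBC then determined per CLSI recommendations.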

Proteus mirabilis [15] = assay: Antibacterial activity against Proteus mirabilis ATCC 12453 measured after 18 hrs by CLSI broth dilution method; assay type: functional; conditions: ATCC 12453, 18 h; outline: as §4
Enterococcus faecium [16] = assay: Antibacterial activity against Enterococcus faecium ATCC 6057 measured after 18 hrs by CLSI broth dilution method; assay type: functional; conditions: ATCC 6057, 18 h; outline: as §4
Acinetobacter baumannii [17] = assay: Antibacterial activity against Acinetobacter baumannii ATCC 19606 assessed as diameter of zone inhibition measured after 18 hrs by CLSI disc diffusion method; assay type: functional
Outline: (§6)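 Disc diffusion on Mueller-Hinton II agar. Compounds dissolved in DMSO. Strains stored at -80 °C and subcultured twice on tryptic soy agar before testing. Inhibition zones read after 35 °C, 18 h.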

Pseudomonas aeruginosa [18] = assay: Antibacterial activity against Pseudomonas aeruginosa ATCC 27853 assessed as diameter of zone inhibition measured after 18 hrs by CLSI disc diffusion method; assay type: functional, organism-based; outline: as §6
Burkholderia cepacia [19] = assay: Antibacterial activity against Burkholderia cepacia ATCC 25416 assessed as diameter of zone inhibition measured after 18 hrs by CLSI disc diffusion method; assay type: functional; outline: as §6
[20] = test system: Staphylococcus epidermidis; assay: Bactericidal activity against Staphylococcus epidermidis ATCC 12228 measured after 18 hrs by CLSI broth dilution method; assay type: functional; conditions: ATCC 12228, 18 h; outline: as §5
Acinetobacter baumannii [21] = assay: Antibacterial activity against Acinetobacter baumannii ATCC 19606 measured after 18 hrs by CLSI broth dilution method; assay type: functional; conditions: ATCC 19606, 18 h; outline: as §4
Enterococcus faecalis [22] = assay: Antibacterial activity against Enterococcus faecalis ATCC 29212 measured after 18 hrs by CLSI broth dilution method; assay type: functional; conditions: ATCC 29212, 18 h; outline: as §4
[23] = test system: Stenotrophomonas maltophilia; assay: Antibacterial activity against Stenotrophomonas maltophilia ATCC 13637 measured after 18 hrs by CLSI broth dilution method; assay type: functional; conditions: ATCC 13637, 18 h; outline: as §4
[24] = test system: Staphylococcus epidermidis; assay: Antibacterial activity against Staphylococcus epidermidis ATCC 12228 measured after 18 hrs by CLSI broth dilution method; assay type: functional; conditions: ATCC 12228, 18 h; outline: as §4
Escherichia coli [25] = assay: Antibacterial activity against Escherichia coli ATCC 25922 assessed as diameter of zone inhibition measured after 18 hrs by CLSI disc diffusion method; assay type: functional; outline: as §6
Enterococcus faecium [26] = assay: Bactericidal activity against Enterococcus faecium ATCC 6057 measured after 18 hrs by CLSI broth dilution method; assay type: functional; conditions: ATCC 6057, 18 h; outline: as §5
Staphylococcus aureus [27] = assay: Antibacterial activity against Staphylococcus aureus ATCC 6538P measured after 18 hrs by CLSI broth dilution method; assay type: functional; outline: as §4
[28] = test system: Bordetella bronchiseptica; assay: Bactericidal activity against Bordetella bronchiseptica ATCC 4617 measured after 18 hrs by CLSI broth dilution method; assay type: functional; conditions: ATCC 4617, 18 h; outline: as §5
Klebsiella pneumoniae [29] = assay: Antibacterial activity against Klebsiella pneumoniae ATCC 13883 measured after 18 hrs by CLSI broth dilution method; assay type: functional; conditions: ATCC 13883, 18 h; outline: as §4
Enterobacter cloacae [30] = assay: Antibacterial activity against Enterobacter cloacae DSM 6234 measured after 18 hrs by CLSI broth dilution method; assay type: functional; conditions: DSM 6234, 18 h; outline: as §4
Enterobacter cloacae [31] = assay: microbe, parasite or virus in culture; conditions: DSM 6234, 18 h
Enterococcus faecalis [32] = assay: Bactericidal activity against Enterococcus faecalis ATCC 29212 measured after 18 hrs by CLSI broth dilution method; assay type: functional; conditions: ATCC 29212, 18 h; outline: as §5
Staphylococcus aureus [33] = assay: microbe, parasite or virus in culture; conditions: ATCC 6538P, 18 h, read-out: DIZ
Burkholderia cepacia [34] = assay: Antibacterial activity against Burkholderia cepacia ATCC 25416 measured after 18 hrs by CLSI broth dilution method; assay type: functional; conditions: ATCC 25416, 18 h; outline: as §4
[35] = test system: Bordetella bronchiseptica; assay: Antibacterial activity against Bordetella bronchiseptica ATCC 4617 assessed as diameter of zone inhibition measured after 18 hrs by CLSI disc diffusion method; assay type: functional; outline: as §6
Proteus mirabilis [36] = assay: Antibacterial activity against Proteus mirabilis ATCC 12453 assessed as diameter of zone inhibition measured after 18 hrs by CLSI disc diffusion method; assay type: functional; outline: as §6
Staphylococcus aureus [37] = assay: Bactericidal activity against Staphylococcus aureus ATCC 6538P measured after 18 hrs by CLSI broth dilution method; assay type: functional; outline: as §5
[38] = test system: Stenotrophomonas maltophilia; assay: Antibacterial activity against Stenotrophomonas maltophilia ATCC 13637 assessed as diameter of zone inhibition measured after 18 hrs by CLSI disc diffusion method; assay type: functional; outline: as §6
Escherichia coli [39] = assay: Antibacterial activity against Escherichia coli ATCC 25922 measured after 18 hrs by CLSI broth dilution method; assay type: functional; conditions: ATCC 25922, 18 h; outline: as §4
Escherichia coli [40] = assay: microbe, parasite or virus in culture; conditions: ATCC 25922, 18 h
Pseudomonas aeruginosa [41] = assay: Antibacterial activity against Pseudomonas aeruginosa ATCC 27853 measured after 18 hrs by CLSI broth dilution method; assay type: functional; conditions: ATCC 27853, 18 h; outline: as §4
Acinetobacter baumannii [42] = assay: microbe, parasite or virus in culture; conditions: ATCC 19606, 18 h
Bacillus subtilis = assay: microbe, parasite or virus in culture; conditions: ATCC 6633, 18 h, read-out: DIZ
[43] = test system: Staphylococcus epidermidis; assay: microbe, parasite or virus in culture; conditions: ATCC 12228, 18 h, read-out: DIZ
Klebsiella pneumoniae [44] = assay: microbe, parasite or virus in culture; conditions: ATCC 13883, 18 h
Serratia marcescens = assay: Antibacterial activity against Serratia marcescens ATCC 13880 measured after 18 hrs by CLSI broth dilution method; assay type: functional; conditions: ATCC 13880, 18 h; outline: as §4
Enterobacter cloacae [45] = assay: Antibacterial activity against Enterobacter cloacae DSM 6234 assessed as diameter of zone inhibition measured after 18 hrs by CLSI disc diffusion method; assay type: functional; outline: as §6

OC(Cn1cncn1)(Cn1cncn1)c1ccc(F)cc1F [FLUCONAZOLE]
zone of inhibition at 25 µg/disc (Pichia kudriavzevii [1]): 16 mm | MIC (Candida albicans [2]): 1 µg/mL (≈ 3.27 µM) | MIC (Candida parapsilosis [3]): 2 µg/mL (≈ 6.53 µM) | zone of inhibition at 25 µg/disc (Candida parapsilosis [4]): 32 mm | zone of inhibition at 25 µg/disc (Candida albicans [5]): 43 mm | MIC [6]: 0.75 µg/mL (≈ 2.45 µM) | MIC (Pichia kudriavzevii [7]): 64 µg/mL (≈ 209 µM) | MIC (Candida tropicalis [8]): 0.38 µg/mL (≈ 1.24 µM) | zone of inhibition at 25 µg/disc (Candida tropicalis [9]): 39 mm | MIC (Saccharomyces cerevisiae [10]): 16 µg/mL (≈ 52.2 µM) | zone of inhibition at 25 µg/disc (Saccharomyces cerevisiae [11]): 12 mm | zone of inhibition at 25 µg/disc [12]: 40 mm

O=C1CN(/N=C/c2ccc([N+](=O)[O-])o2)C(=O)N1 [NITROFURANTOIN]
MIC [13]: 64 µg/mL (≈ 269 µM) | MBC (Burkholderia cepacia [14]): 32 µg/mL (≈ 134 µM) | MIC (Proteus mirabilis [15]): 128 µg/mL (≈ 537 µM) | MIC (Enterococcus faecium [16]): 8 µg/mL (≈ 33.6 µM) | diameter of the inhibition zone (DIZ) (Acinetobacter baumannii [17]): 9 mm | diameter of the inhibition zone (DIZ) (Pseudomonas aeruginosa [18]): inactive | diameter of the inhibition zone (DIZ) (Burkholderia cepacia [19]): 12 mm | MBC [20]: 8 µg/mL (≈ 33.6 µM) | MIC (Acinetobacter baumannii [21]): 64 µg/mL (≈ 269 µM) | MIC (Enterococcus faecalis [22]): 8 µg/mL (≈ 33.6 µM) | MIC [23]: 128 µg/mL (≈ 537 µM) | MIC [24]: 4 µg/mL (≈ 16.8 µM) | diameter of the inhibition zone (DIZ) (Escherichia coli [25]): 24 mm | MBC (Enterococcus faecium [26]): > 128 µg/mL | MIC (Staphylococcus aureus [27]): 8 µg/mL (≈ 33.6 µM) | MBC [28]: 128 µg/mL (≈ 537 µM) | MIC (Klebsiella pneumoniae [29]): 32 µg/mL (≈ 134 µM) | MIC (Enterobacter cloacae [30]): 32 µg/mL (≈ 134 µM) | MBC (Enterobacter cloacae [31]): 32 µg/mL (≈ 134 µM) | MBC (Enterococcus faecalis [32]): 128 µg/mL (≈ 537 µM) | zone of inhibition at 300 µg/disc (Staphylococcus aureus [33]): 24 mm | MIC (Burkholderia cepacia [34]): 32 µg/mL (≈ 134 µM) | diameter of the inhibition zone (DIZ) [35]: inactive | diameter of the inhibition zone (DIZ) (Proteus mirabilis [36]): 9 mm | MBC (Staphylococcus aureus [37]): 16 µg/mL (≈ 67.2 µM) | diameter of the inhibition zone (DIZ) [38]: inactive | MIC (Escherichia coli [39]): 8 µg/mL (≈ 33.6 µM) | MBC (Escherichia coli [40]): 8 µg/mL (≈ 33.6 µM) | MIC (Pseudomonas aeruginosa [41]): > 128 µg/mL | MBC (Acinetobacter baumannii [42]): 128 µg/mL (≈ 537 µM) | zone of inhibition at 300 µg/disc (Bacillus subtilis): 30 mm | zone of inhibition at 300 µg/disc [43]: 31 mm | MBC (Klebsiella pneumoniae [44]): 32 µg/mL (≈ 134 µM) | MIC (Serratia marcescens): 128 µg/mL (≈ 537 µM) | diameter of the inhibition zone (DIZ) (Enterobacter cloacae [45]): 17 mm
